# Laboratory results published in ChEMBL document CHEMBL2331284, “Synthesis and biological evaluation of 1,3,4-thiadiazole analogues as novel AChE and BuChE inhibitors” (Eur J Med Chem, 2013).
# The source made the active and inactive calls. The rule behind the calls is not given here.
# Tests used:
# [1] = Selectivity ratio of IC50 for equine serum BChE to IC50 for electric eel AChE
# How it was run: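 Modified Ellman assay for both enzymes: electric eel AChE with ATCh, or equine serum BuChE with BTCh; DTNB; 0.1 M potassium phosphate pH 8. Compound preincubated 10 min before substrate, absorbance rise at 412 nm at 1-min intervals, 37 °C. Seven concentrations (10⁻³–10⁻⁹ M) run in triplicate. IC50 from log dose–response; ratio = IC50(BuChE)/IC50(AChE).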
# Cholinesterase = Cholinesterase (Equus caballus, UniProt P81908); assay: Inhibition of equine serum BChE using butyrylthiocholine iodide as substrate after 10 mins by Ellman method
# Acetylcholinesterase = Acetylcholinesterase (Electrophorus electricus, UniProt O42275); assay: Inhibition of electric eel AChE using […] as substrate after 10 mins by Ellman method
# [2] = molecular target: Acetylcholinesterase (Electrophorus electricus) (UniProt O42275); assay: Non-competitive inhibition of electric eel AChE using acetylcholine iodide as substrate at 0.10 to 0.14 uM by Lineweaver-Burk method
# [3] = molecular target: Acetylcholinesterase (Electrophorus electricus) (UniProt O42275); conditions: at 0.12 to 0.17 µM
# Sequence of Acetylcholinesterase (O42275 whole entry): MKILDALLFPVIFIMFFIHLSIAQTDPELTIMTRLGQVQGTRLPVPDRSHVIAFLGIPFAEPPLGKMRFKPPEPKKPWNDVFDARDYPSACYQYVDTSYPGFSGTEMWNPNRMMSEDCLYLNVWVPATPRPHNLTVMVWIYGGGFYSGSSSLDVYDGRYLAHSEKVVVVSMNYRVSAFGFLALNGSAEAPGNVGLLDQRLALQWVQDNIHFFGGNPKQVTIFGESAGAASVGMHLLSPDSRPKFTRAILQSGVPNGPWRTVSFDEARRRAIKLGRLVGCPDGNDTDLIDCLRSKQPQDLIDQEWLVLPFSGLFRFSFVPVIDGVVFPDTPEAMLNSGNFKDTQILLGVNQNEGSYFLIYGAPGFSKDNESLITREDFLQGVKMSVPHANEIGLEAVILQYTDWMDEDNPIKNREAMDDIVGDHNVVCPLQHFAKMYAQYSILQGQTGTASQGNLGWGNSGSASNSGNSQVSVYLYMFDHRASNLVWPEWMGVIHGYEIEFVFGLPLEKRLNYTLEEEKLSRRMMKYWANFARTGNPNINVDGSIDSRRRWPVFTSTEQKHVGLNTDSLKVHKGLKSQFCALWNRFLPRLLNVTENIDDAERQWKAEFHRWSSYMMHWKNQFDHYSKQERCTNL
# Sequence of Cholinesterase (P81908 whole entry): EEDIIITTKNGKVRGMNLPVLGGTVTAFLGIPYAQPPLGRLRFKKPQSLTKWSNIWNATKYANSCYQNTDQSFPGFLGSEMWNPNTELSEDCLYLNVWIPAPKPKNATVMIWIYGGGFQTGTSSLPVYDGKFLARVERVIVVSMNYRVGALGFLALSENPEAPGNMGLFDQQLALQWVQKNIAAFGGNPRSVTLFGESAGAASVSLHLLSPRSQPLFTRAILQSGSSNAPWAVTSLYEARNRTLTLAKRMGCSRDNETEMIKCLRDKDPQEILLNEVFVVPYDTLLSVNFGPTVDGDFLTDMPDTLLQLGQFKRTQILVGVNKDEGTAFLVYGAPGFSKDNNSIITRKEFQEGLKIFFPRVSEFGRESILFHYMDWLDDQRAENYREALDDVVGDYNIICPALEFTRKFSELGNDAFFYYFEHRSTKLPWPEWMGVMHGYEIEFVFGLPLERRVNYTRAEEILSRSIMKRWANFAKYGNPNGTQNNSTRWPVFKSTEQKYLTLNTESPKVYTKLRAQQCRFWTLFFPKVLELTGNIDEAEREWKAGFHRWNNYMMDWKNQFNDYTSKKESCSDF
# Sequence of Acetylcholinesterase (Electrophorus electricus) (O42275 24-633 limits assumed): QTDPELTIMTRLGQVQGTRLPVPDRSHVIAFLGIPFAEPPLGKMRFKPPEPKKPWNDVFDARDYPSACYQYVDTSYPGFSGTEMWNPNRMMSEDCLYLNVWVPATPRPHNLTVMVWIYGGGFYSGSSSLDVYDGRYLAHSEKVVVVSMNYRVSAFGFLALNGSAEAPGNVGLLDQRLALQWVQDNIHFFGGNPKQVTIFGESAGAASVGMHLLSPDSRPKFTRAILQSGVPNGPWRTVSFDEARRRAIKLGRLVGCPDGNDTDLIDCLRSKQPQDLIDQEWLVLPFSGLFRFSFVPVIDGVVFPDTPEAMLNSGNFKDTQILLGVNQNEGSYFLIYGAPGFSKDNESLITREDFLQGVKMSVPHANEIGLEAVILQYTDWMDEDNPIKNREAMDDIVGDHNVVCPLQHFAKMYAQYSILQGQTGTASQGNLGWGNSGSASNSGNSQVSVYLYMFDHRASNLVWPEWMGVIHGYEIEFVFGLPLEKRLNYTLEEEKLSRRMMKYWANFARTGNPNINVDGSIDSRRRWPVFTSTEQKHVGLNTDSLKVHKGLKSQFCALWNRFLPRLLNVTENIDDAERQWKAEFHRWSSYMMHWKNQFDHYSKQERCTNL
SMILES,Ratio IC50 [1],IC50 (Cholinesterase) [µM],IC50 (Acetylcholinesterase) [µM],inhibition [2],inhibition [3]
O=[N+]([O-])c1ccccc1-c1nnc(-c2ccc(O)cc2O)s1,27,57.3,2.12,–,–
COc1cc(-c2nnc(-c3ccc(O)cc3O)s2)cc(OC)c1OC,1150,196,0.17,–,–
COc1cc(-c2nnc(-c3ccc(O)cc3O)s2)ccc1O,5.9,112,19.2,–,–
Oc1ccc(-c2nnc(-c3cc(Cl)cc(Cl)c3)s2)c(O)c1,> 11.1,> 500,45.3,–,–
COc1ccccc1-c1nnc(-c2ccc(O)cc2O)s1,7.9,212,26.7,–,–
Oc1ccc(-c2nnc(-c3ccccc3Cl)s2)c(O)c1,127,196,1.55,–,–
COc1ccc(-c2nnc(-c3ccc(O)cc3O)s2)cc1OC,> 25.9,> 500,19.3,–,–
Oc1ccc(-c2nnc(-c3ccc(O)c(O)c3)s2)c(O)c1,11.4,2.16,0.19,–,–
COc1ccc(-c2nnc(-c3ccc(O)cc3O)s2)cc1,44.2,96.3,2.18,–,–
Oc1ccc(-c2nnc(-c3ccc(Cl)cc3Cl)s2)c(O)c1,> 3.9,> 500,128,–,–
Oc1ccc(-c2nnc(-c3ccccc3Br)s2)c(O)c1,4.8,0.29,0.06,–,–
Oc1ccc(-c2nnc(-c3cc(Cl)ccc3Cl)s2)c(O)c1,0.17,19.1,112,–,–
Cc1cc(-c2nnc(-c3ccc(O)cc3O)s2)ccc1[N+](=O)[O-],7.1,148,20.9,–,–
Oc1ccc(-c2nnc(-c3ccc(C(F)(F)F)cc3)s2)c(O)c1,294,26.5,0.09,Active,–
O=[N+]([O-])c1cccc(-c2nnc(-c3ccc(O)cc3O)s2)c1,47.9,32.1,0.67,–,–
COc1cccc(-c2nnc(-c3ccc(O)cc3O)s2)c1,25.5,27.3,1.87,–,–
Oc1ccc(-c2nnc(-c3ccccc3F)s2)c(O)c1,> 467,> 500,1.07,–,–
Cc1cccc(-c2nnc(-c3ccc(O)cc3O)s2)c1,106,17,0.16,–,Active
Nc1cccc(-c2nnc(-c3ccc(O)cc3O)s2)c1,48.7,84.3,1.73,–,–
Oc1ccc(-c2nnc(-c3ccc(O)cc3O)s2)c(O)c1,14.2,26.7,1.89,–,–
CN(C)C(=O)Oc1cccc([N+](C)(C)C)c1 [NEOSTIGMINE BROMIDE],1.4,0.07,0.05,–,–
COc1ccc(OC)c(-c2nnc(-c3ccc(O)cc3O)s2)c1,40.5,63.3,1.56,–,–
